Measurements: PMC6929040 (ACS Synthetic Biology, 2019)
“Also recorded” adds a separate entry of the source.

Legend:
human 5-HTR4b = human 5-HTR4b (Homo sapiens, UniProt Q13639); test: Luciferase-based 5-HTR4b assay in yeast; format: cell-based; details: for confirmation as 5-HTR4b ligand by dose response curves: 5-HTR4b assay strain vs control strain with blank plasmid in lieu of 5-HTR4b; for anti-infection library screening result (Z-score): 403-member library; for anti-infection library screening result (Z-score) / natural products library screening result (Z-score normalized to serotonin): singlets; for natural products library screening result (Z-score normalized to serotonin): 803-member library
[1] = test system: human colon epithelial cells (Caco-2); test: Cell migration assay; format: cell-based; details: Caco-2, 10 μM, 48 h, vs PBS control
Outline: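 Caco-2 cells grown at 37 °C, 5% CO2 in high-glucose DMEM with 10% FBS and 1% penicillin-streptomycin. Cells at (1–2) × 10^5 cells/mL were seeded into both wells of culture inserts and left overnight to attach. Inserts were then removed and cells washed twice with PBS. […] Imaged at 0, 24 and 48 h, and the cell-free zone was measured.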

[2] = test system: human colon epithelial cells (Caco-2); test: Colon cell wound healing scratch assay; format: cell-based; details: Caco-2 scratch assay, 10 μM, 48 h, vs PBS control
yeast (PPY1808) = test: Toxicity assessment in yeast; format: cell-based, Saccharomyces cerevisiae; details: yeast incubated 2.5 h, 0, 10 μM, 100 μM

Chain of human 5-HTR4b (Q13639 whole entry): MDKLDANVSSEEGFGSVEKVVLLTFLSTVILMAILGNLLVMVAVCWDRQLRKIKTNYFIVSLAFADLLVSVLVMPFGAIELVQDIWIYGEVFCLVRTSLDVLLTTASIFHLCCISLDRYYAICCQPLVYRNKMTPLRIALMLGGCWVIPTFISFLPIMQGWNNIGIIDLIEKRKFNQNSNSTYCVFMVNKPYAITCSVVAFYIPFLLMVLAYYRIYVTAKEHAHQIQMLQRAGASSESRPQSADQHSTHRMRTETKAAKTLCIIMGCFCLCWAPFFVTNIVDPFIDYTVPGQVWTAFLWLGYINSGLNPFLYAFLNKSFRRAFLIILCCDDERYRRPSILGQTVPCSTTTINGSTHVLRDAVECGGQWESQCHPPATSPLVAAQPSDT

| confirmation as 5-HTR4b ligand by dose response curves (human 5-HTR4b) | natural products library screening result (Z-score normalized to serotonin) (human 5-HTR4b; 10 μM) | SMILES | other results |
| --- | --- | --- | --- |
| could not confirm |  | CN[C@@H]1[C@@H](O)[C@@H](O[C@@H]2[C@@H](O)[C@H](O[C@H]3O[C@H](CN)[C@@H](O)[C@H](O)[C@H]3O)[C@@H](N)C[C@H]2NC(=O)[C@@H](O)CN)OC[C@]1(C)O [isepamicin] | anti-infection library screening result (Z-score) (human 5-HTR4b; 1 μM): hits |
| could not confirm | hits | O=c1c2cc(O[C@@H]3O[C@H](CO)[C@@H](O)[C@H](O)[C@H]3O)c(O)cc2oc2cc(O)c([C@@H]3O[C@H](CO)[C@@H](O)[C@H](O)[C@H]3O)c(O)c12 [neomangiferin] |  |
|  | hits | O=C(CC1NCCCC1O)Cn1cnc2cc(Br)c(Cl)cc2c1=O (centres unmarked) [halofuginone] | cell motility (cell migration) [1]: results only in increased wound healing; wound healing [2]: statistically significant increase in wound healing (P < 0.05); also recorded: statistically significantly different than the PBS control (P < 0.05) |
| could not confirm | hits | COc1ccc(-c2oc3c(CC=C(C)C)c(O)cc(O)c3c(=O)c2O[C@@H]2O[C@@H](C)[C@H](O)[C@@H](O)[C@H]2O)cc1 [baohuoside I] |  |
| could not confirm | hits | O=c1c(-c2ccc(O)cc2)coc2cc(O[C@@H]3O[C@H](CO)[C@@H](O)[C@H](O)[C@H]3O)cc(O)c12 [genistin] |  |
| could not confirm | hits | O=C(O)CCCc1c[nH]c2ccccc12 [3-indolebutyric acid] |  |
|  |  | CCOc1ccc2nc3cc(N)ccc3c(N)c2c1 [ethacridine] | anti-infection library screening result (Z-score) (human 5-HTR4b; 10 μM): hits; cell motility (cell migration) [1]: did not result in a significant increase; wound healing [2]: did not result in a significant increase; toxicity to yeast (yeast (PPY1808)): toxic at high concentrations |
| could not confirm |  | O=C(Nc1ccc(O)cc1)c1ccccc1O [osalmid] | anti-infection library screening result (Z-score) (human 5-HTR4b; 1 μM): hits |
|  |  | Nc1ccc2cc3ccc(N)cc3nc2c1 [proflavine] | anti-infection library screening result (Z-score) (human 5-HTR4b; 10 μM): hits; cell motility (cell migration) [1]: did not result in a significant increase; wound healing [2]: did not result in a significant increase; toxicity to yeast (yeast (PPY1808)): toxic at high concentrations |
| confirmed | hits | NC(Cc1c[nH]c2ccc(O)cc12)C(=O)O [5-HTP, D/L-5-hydroxytryptophan] |  |
| could not confirm | hits | O=c1cc(-c2ccccc2)oc2cc(O)c(O)c(O)c12 [baicalein] |  |
| could not confirm |  | CC[n+]1c(-c2ccccc2)c2cc(N)ccc2c2ccc(N)cc21 [ethidium bromide] | anti-infection library screening result (Z-score) (human 5-HTR4b; 10 μM): hits |
|  | hits | N[C@@H](Cc1c[nH]c2ccc(O)cc12)C(=O)O [L-5-HTP, L-5-hydroxytryptophan] |  |
| could not confirm |  | CC1(C)C2CCC1(C)C(O)C2 (centres unmarked) [borneol] | anti-infection library screening result (Z-score) (human 5-HTR4b; 1 μM): hits |
|  |  | Cc1nc(Nc2ccc(F)cc2)nc(N2CCc3ccccc3C2C)c1C (centres unmarked) [revaprazan] | anti-infection library screening result (Z-score) (human 5-HTR4b; 1 μM): hits; cell motility (cell migration) [1]: statistically significantly different than the PBS control (P < 0.01); cell motility (cell migration) ([1]; listed as Revaprazan): significantly (P < 0.01) increase cell motility; wound healing [2]: statistically significant increase in wound healing (P < 0.05); also recorded: statistically significantly different than the PBS control (P < 0.05); toxicity to yeast (yeast (PPY1808)): toxic at high concentrations |
| could not confirm | hits | CCn1cc(C(=O)O)c(=O)c2ccc(C)nc21 [nalidixic acid] |  |

| SMILES | confirmation as 5-HTR4b ligand by dose response curves (human 5-HTR4b) | natural products library screening result (Z-score normalized to serotonin) (human 5-HTR4b; 10 μM) | other results |
| --- | --- | --- | --- |
| NCCc1c[nH]c2ccc(O)cc12 [serotonin] |  | hits | signal increase after activation (human 5-HTR4b; pH = 7, 100 mg/L serotonin, 2 h ligand incubation, 30 min luciferase substrate incubation): 38 fold |
| CN(C)CCc1ccc(O)cc1 [hordenine] |  | hits | anti-infection library screening result (Z-score) (human 5-HTR4b; 10 μM): hits; cell motility (cell migration) [1]: significantly (P < 0.01) increase cell motility; also recorded: statistically significantly different than the PBS control (P < 0.01); wound healing [2]: statistically significant increase in wound healing (P < 0.05); also recorded: statistically significantly different than the PBS control (P < 0.05) |
| NCCc1c[nH]c2ccccc12 [tryptamine] | confirmed | hits |  |
